Results as given in ChEMBL document CHEMBL1152954, “Discovery, characterization and comparison of inhibitors of Bacillus anthracis and Staphylococcus aureus replicative DNA helicases” (Bioorg Med Chem, 2009).
Converted amounts (≈) assume the structure as drawn. The source made the active and inactive calls. The calls are words filed in the database; no cut-off is given here.

Columns and labels:
Bacillus anthracis [1] = assay: Antibacterial activity against Bacillus anthracis Sterne by broth microdilution method; format: functional
Staphylococcus aureus [2] = assay: Antibacterial activity against Staphylococcus aureus Smith by broth microdilution method; format: functional
DnaC helicase = target: T1, DnaC helicase (Staphylococcus aureus, UniProt Q9AQH7); assay: Inhibition of Staphylococcus aureus Smith DNA helicase DnaC assessed as strand unwinding after 30 mins by FRET assay
T1 sequence (Q9AQH7 whole entry): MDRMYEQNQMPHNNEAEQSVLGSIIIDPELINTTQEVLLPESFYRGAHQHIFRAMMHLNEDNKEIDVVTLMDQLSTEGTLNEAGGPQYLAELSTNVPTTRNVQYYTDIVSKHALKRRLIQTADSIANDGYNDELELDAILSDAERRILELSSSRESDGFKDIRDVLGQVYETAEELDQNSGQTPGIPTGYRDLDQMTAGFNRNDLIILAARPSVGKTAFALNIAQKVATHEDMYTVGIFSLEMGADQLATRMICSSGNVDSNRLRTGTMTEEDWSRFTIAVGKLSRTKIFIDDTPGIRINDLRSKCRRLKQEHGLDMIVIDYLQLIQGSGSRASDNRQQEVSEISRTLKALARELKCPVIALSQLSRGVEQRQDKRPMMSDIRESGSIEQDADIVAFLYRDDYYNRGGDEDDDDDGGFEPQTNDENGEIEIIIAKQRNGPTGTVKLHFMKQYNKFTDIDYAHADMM

HeLa = assay: Cytotoxicity against human HeLa cells by MTT assay; format: cell-based
Bacillus anthracis [3] = assay: Antibacterial activity against permeabilized polA-deficient Bacillus anthracis Sterne assessed as inhibition of DNA replication by cell based assay; format: functional, organism-based
Outline: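 ATP-dependent DNA replication measured in permeabilized ΔpolA B. anthracis Sterne cells by a modified Brown et al. method, testing whether compounds block an intact replisome.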

[4] = test system: Geobacillus stearothermophilus; assay: Antibacterial activity against Bacillus stearothermophilus ATCC 12980 by broth microdilution method; format: functional
Bacillus subtilis [5] = assay: Antibacterial activity against Bacillus subtilis BD54 by broth microdilution method; format: functional
Staphylococcus aureus [6] = assay: Antibacterial activity against Staphylococcus aureus ATCC 25923 by broth microdilution method; format: functional
Enterococcus faecalis [7] = assay: Antibacterial activity against Enterococcus faecalis ATCC 29212 by broth microdilution method; format: functional
Enterococcus faecalis [8] = assay: Antibacterial activity against vancomycin-resistant Enterococcus faecalis ATCC 51575 by broth microdilution method; format: functional
Priestia megaterium = assay: Antibacterial activity against Bacillus megaterium ATCC 12872 by broth microdilution method; format: functional
Bacillus licheniformis = assay: Antibacterial activity against Bacillus licheniformis ATCC 14580 by broth microdilution method; format: functional; conditions: DSM 13=ATCC 14580
Bacillus thuringiensis = assay: Antibacterial activity against Bacillus thuringiensis ATCC 10792 by broth microdilution method; format: functional
Bacillus cereus = assay: Antibacterial activity against Bacillus cereus ATCC 4342 by broth microdilution method; format: functional
[9] = Selectivity ratio of IC50 for Staphylococcus aureus Smith DNA helicase DnaC to IC50 for Bacillus anthracis DNA helicase DnaB
Bacillus anthracis [10] = assay: Inhibition of single strand DNA-stimulated ATPase activity of Bacillus anthracis DNA helicase DnaB at 100 uM
Outline: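 ssDNA-stimulated ATPase of B. anthracis helicase assayed with 100 μM inhibitor, 0.5 mM ATP and 200 pmole M13mp19 single-stranded DNA.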

Bacillus anthracis [11] = assay: Inhibition of Bacillus anthracis DNA helicase DnaB by competitive inhibition assay in presence of ATP
Outline: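 Helicase FRET unwinding kinetics with B. anthracis enzyme, varying both ATP (0.625, 1.25, 2.5 mM and higher) and inhibitor concentrations; analysed by Dixon plot (1/V vs [I]).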

Bacillus anthracis [12] = assay: Inhibition of Bacillus anthracis DNA helicase DnaB by Lineweaver-Burke plot analysis in presence of DNA substrate
Outline: (§1)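 FRET strand-unwinding assay with purified B. anthracis helicase, 6-FAM/BHQ1 annealed 60-mer duplex, pH 7.9 Tris, 2 mM MgCl2, 25 mM NaCl, 0.01% Triton X-100, 2.5 mM ATP, room temperature 30 min. Oligo substrate and inhibitor concentrations varied; Ki taken from a Dixon plot.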

[13] = Inhibition of Bacillus anthracis DNA helicase DnaB by Dixon plot analysis in presence of annealed oligonucleotide substrate; outline: as §1
Bacillus subtilis [14] = assay: Inhibition of Bacillus subtilis DNA gyrase up to 50 uM by gel mobility assay
Outline: (§2)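 B. subtilis DNA gyrase activity measured by a published gel mobility assay; compounds tested up to 50 μM.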

Bacillus anthracis [15] = assay: Antibacterial activity against Bacillus anthracis Sterne at 4 times MIC within 5.5 hrs; format: functional, organism-based
Staphylococcus aureus [16] = assay: Antibacterial activity against methicillin-resistant Staphylococcus aureus isolate 1094 by broth microdilution method; format: functional
Escherichia coli [17] = assay: Antibacterial activity against Escherichia coli 700 expressing […] gene by broth microdilution method; format: functional
Escherichia coli [18] = assay: Antibacterial activity against TolC deficient Escherichia coli 701 by broth microdilution method; format: functional
[19] = Inhibition of Bacillus subtilis DNA gyrase by gel mobility assay; outline: as §2
Bacillus subtilis [20] = assay: Inhibition of Bacillus subtilis class C DNA polymerase 3
Outline: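 B. subtilis Pol IIIC polymerase assay in 96-well format on DNase-activated chromosomal DNA substrate, which needs no helicase function.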

SMILES | MIC (Bacillus anthracis [1]) [µM] | MIC (Staphylococcus aureus [2]) [µM] | IC50 (DnaC helicase) [µM] | CC50 (HeLa) [µM] | IC50 (Bacillus anthracis [3]) [µM] | also measured
Cc1ccc(C)n1-c1ccc(SCC(=O)O)cc1 | > 100 | > 100 | 4 | > 100 | – | –
COc1cc(/C=C2\SC(=S)N(c3ccc([N+](=O)[O-])cc3)C2=O)cc(OC)c1O | > 100 | > 100 | 0.7 | 11 | – | –
Cc1c(CCC(=O)O)c(=O)oc2c(C)c(OCc3ccc(Br)cc3F)ccc12 | 10 (≈ 4.49 µg/mL) | > 100 | 180 | > 100 | 25 | MIC [4]: 5.6 mg/L (≈ 12.5 µM); MIC (Bacillus subtilis [5]): 4.2 mg/L (≈ 9.35 µM); MIC (Staphylococcus aureus [6]): 11.2 mg/L (≈ 24.9 µM); MIC (Enterococcus faecalis [7]): > 45 mg/L; MIC (Enterococcus faecalis [8]): > 45 mg/L; MIC (Priestia megaterium): > 45 mg/L; MIC (Bacillus licheniformis): 2.8 mg/L (≈ 6.23 µM); MIC (Bacillus thuringiensis): 2.8 mg/L (≈ 6.23 µM); MIC (Bacillus cereus): 2.8 mg/L (≈ 6.23 µM); Ratio IC50 [9]: 2; inhibition (Bacillus anthracis [10]): 16%; inhibition (Bacillus anthracis [11]): Active; inhibition (Bacillus anthracis [12]): Active; Ki [13]: 8 µM; inhibition (Bacillus subtilis [14]): inactive; Activity (Bacillus anthracis [15]): Active; MIC (Staphylococcus aureus [16]): > 45 mg/L; MIC (Escherichia coli [17]): > 45 mg/L; MIC (Escherichia coli [18]): > 45 mg/L
CO[C@@H]1[C@@H](OC(=O)c2ccc(C)[nH]2)[C@@H](O)[C@@H](Oc2ccc3c(O)c(NC(=O)c4c[nH]c(C(=O)Nc5c(O)c6ccc(O[C@H]7OC(C)(C)[C@H](OC)[C@@H](OC(=O)c8ccc(C)[nH]8)[C@H]7O)c(C)c6oc5=O)c4C)c(=O)oc3c2C)OC1(C)C [COUMERMYCIN] | – | – | – | – | – | IC50 [19]: < 1 µM
COc1cc(/C=C2\SC(=S)N(c3cccc(Cl)c3)C2=O)cc(OC)c1O | > 100 | > 100 | 3 | > 100 | 30 | –
Oc1ccc(O)c(-c2ccc(-c3nnc(S)o3)o2)c1 | 25 (≈ 6.91 µg/mL) | > 100 | > 100 | 66 | > 100 | –
COc1cc(/C=C2\SC(=S)N(c3cccc(C(F)(F)F)c3)C2=O)cc(OC)c1O | > 100 | > 100 | 4 | > 100 | 95 | –
CCOc1ccccc1C(=O)Nc1nc2ccc(S(N)(=O)=O)cc2s1 | > 100 | > 100 | 56 | 10 | > 100 | inhibition (Bacillus subtilis [20]): inactive
Cc1c(CCC(=O)O)c(=O)oc2c(C)c(OCc3cccc4ccccc34)ccc12 | 6 (≈ 2.41 µg/mL) | > 100 | 65 | 6 | 107 | MIC [4]: 5 mg/L (≈ 12.4 µM); MIC (Bacillus subtilis [5]): 15.1 mg/L (≈ 37.5 µM); MIC (Staphylococcus aureus [6]): 2.5 mg/L (≈ 6.21 µM); MIC (Enterococcus faecalis [7]): > 40 mg/L; MIC (Enterococcus faecalis [8]): > 40 mg/L; MIC (Priestia megaterium): > 40 mg/L; MIC (Bacillus licheniformis): 2.5 mg/L (≈ 6.21 µM); MIC (Bacillus thuringiensis): 2.5 mg/L (≈ 6.21 µM); MIC (Bacillus cereus): 2.5 mg/L (≈ 6.21 µM); Ratio IC50 [9]: 2; inhibition (Bacillus subtilis [14]): inactive; MIC (Staphylococcus aureus [16]): 5 mg/L (≈ 12.4 µM); MIC (Escherichia coli [17]): > 40 mg/L; MIC (Escherichia coli [18]): > 40 mg/L
Cc1nc(-c2c[nH]c(C(=O)O)c2)cs1 | > 100 | > 100 | 12 | > 100 | > 100 | –
Cc1noc(NS(=O)(=O)c2ccc(NC(=O)CSc3nnc(-c4ccccc4)c(-c4ccccc4)n3)cc2)c1C | 50 (≈ 28.6 µg/mL) | 75 (≈ 43 µg/mL) | 47 | 68 | 61 | MIC [4]: 57.3 mg/L (≈ 100 µM); MIC (Bacillus subtilis [5]): > 60 mg/L; MIC (Staphylococcus aureus [6]): 43 mg/L (≈ 75.1 µM); MIC (Enterococcus faecalis [7]): > 60 mg/L; MIC (Enterococcus faecalis [8]): > 60 mg/L; MIC (Priestia megaterium): 57.3 mg/L (≈ 100 µM); MIC (Bacillus licheniformis): 57.3 mg/L (≈ 100 µM); MIC (Bacillus thuringiensis): 57.3 mg/L (≈ 100 µM); MIC (Bacillus cereus): 57.3 mg/L (≈ 100 µM); inhibition (Bacillus subtilis [14]): inactive; MIC (Staphylococcus aureus [16]): 57.3 mg/L (≈ 100 µM); MIC (Escherichia coli [17]): > 60 mg/L; MIC (Escherichia coli [18]): 28.7 mg/L (≈ 50.1 µM)
Cn1c(SCc2cc(=O)oc3cc(O)c(O)cc23)nc2ccccc21 | 55 (≈ 19.5 µg/mL) | 23 (≈ 8.15 µg/mL) | 15 | 35 | 100 | Ratio IC50 [9]: 2
COc1ccc(Nc2nc(N)nc(-c3cc4ccccc4o3)n2)cc1 | > 100 | > 100 | 21 | 4 | > 100 | –
COc1cc(/C=C2\SC(=S)N(c3ccc(Cl)cc3)C2=O)cc(OC)c1O | > 100 | > 100 | 2 | > 100 | 73 | –
Nn1c(Cc2ccccc2F)nnc1SCc1cc(=O)oc2cc(O)c(O)cc12 | > 100 | > 100 | 15 | > 100 | 100 | Ratio IC50 [9]: 2
COc1cc(C(=O)Nc2nc3ccc(S(=O)(=O)N4CCOCC4)cc3s2)cc(OC)c1OC | > 100 | > 100 | 15 | 70 | > 100 | inhibition (Bacillus subtilis [20]): inactive
Cc1c(Cc2ccccc2)c(=O)oc2c(O)c(O)ccc12 | 20 (≈ 5.65 µg/mL) | 24 (≈ 6.78 µg/mL) | 42 | 10 | 10 | Ratio IC50 [9]: 2
Cc1ccc(C)n1-c1ccc(C(=O)O)c(O)c1 | 50 (≈ 11.6 µg/mL) | 50 (≈ 11.6 µg/mL) | – | > 100 | > 100 | –
CCC1(C)Cc2ccccc2-c2[nH]c3nnc(S)n3c(=O)c21 (centres undefined) | 30 (≈ 9.37 µg/mL) | > 100 | > 100 | 80 | 27 | –
